These results are taken from ChEMBL document CHEMBL3045617, “Synthesis and antiviral activities of cyanoacrylate derivatives containing an alpha-aminophosphonate moiety” (J Agric Food Chem, 2008).

Values after ≈ are worked out from the molar mass of the structure shown.

By EC50 is commonly meant the concentration needed to bring the measured effect to its halfway point.

Experiment [1] has as its system Tobacco mosaic virus. As to the kind of experiment: Antiviral activity against Tobacco mosaic virus (TMV) pre-treated with 125 ug/mL compound for 30 min followed by inoculation on left side of Nicotiana tabacum leaves assessed as virus inactivation effect measured 3 to 4 days post viral infection. In kind it is functional. In short, it runs like this:
(§1)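 Purified TMV is mixed with an equal volume of compound solution for 30 min. The mixture is rub-inoculated on the left half of N. tabacum leaves, and a solvent–virus mixture on the right half serves as control. Local lesions are recorded 3-4 days after inoculation. Inhibition % = (control − treated average lesions)/control × 100. Three repetitions. EC50 is derived from tests at several concentrations.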

In experiment [2] the test system is Tobacco mosaic virus. The experiment is described as follows: Antiviral activity against Tobacco mosaic virus (TMV) inoculated on whole Nicotiana tabacum leaves followed by smearing with 500 ug/mL compound solution on left side of leaves assessed as viral infection curative effect measured 3 to 4 days post viral infection. The format is functional. In short, it runs like this:
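Whole same-age N. tabacum leaves are brush-inoculated with purified TMV (6 × 10^-3 mg/mL), washed with water and dried. The compound solution is then applied to the left half and solvent to the right half as control. Local lesions are counted 3-4 days after inoculation. Inhibition % is calculated from average lesion counts, control versus treated. Three repetitions.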

Experiment [3] deals with Tobacco mosaic virus. As to the kind of experiment: Antiviral activity against Tobacco mosaic virus (TMV) pre-treated with compound for 30 min followed by inoculation on left side of Nicotiana tabacum leaves assessed as virus inactivation effect measured 3 to 4 days post viral infection. In kind it is functional, organism-based. The method in brief: as §1
For experiment [4], the system named is Tobacco mosaic virus. The experiment is described as follows: Antiviral activity against Tobacco mosaic virus (TMV) pre-treated with 62.5 ug/mL compound for 30 min followed by inoculation on left side of Nicotiana tabacum leaves assessed as virus inactivation effect measured 3 to 4 days post viral infection. In kind it is functional. The method in brief:
as §1

Experiment [5] has as its system Tobacco mosaic virus. The experiment is described as follows: Antiviral activity against Tobacco mosaic virus (TMV) pre-treated with 30.7 ug/mL compound for 30 min followed by inoculation on left side of Nicotiana tabacum leaves assessed as virus inactivation effect measured 3 to 4 days post viral infection. In kind it is functional. In short, it runs like this: as §1

In experiment [6] the test system is Tobacco mosaic virus. The experiment is described as follows: Antiviral activity against Tobacco mosaic virus (TMV) pre-treated with 500 ug/mL compound for 30 min followed by inoculation on left side of Nicotiana tabacum leaves assessed as virus inactivation effect measured 3 to 4 days post viral infection. In kind it is functional. The method in brief: as §1

The test system of experiment [7] is Tobacco mosaic virus. The experiment is described as follows: Antiviral activity against Tobacco mosaic virus (TMV) inoculated on 500 ug/mL compound smeared Nicotiana tabacum leaves assessed as protective effect against viral infection measured 3 to 4 days post viral infection. The format is functional. In short, it runs like this:
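Half-leaf assay on same-age N. tabacum leaves. The compound solution is applied to the left half and solvent to the right half as control. After 12 h, leaves dusted with silicon carbide are brush-inoculated with purified TMV (6 × 10^-3 mg/mL) and then rinsed with water. Local lesions are counted 3-4 days later. Inhibition % = (control lesions − treated lesions)/control lesions × 100. Three repetitions.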

The subject of experiment [8] is Tobacco mosaic virus. As to the kind of experiment: Antiviral activity against Tobacco mosaic virus (TMV) pre-treated with 250 ug/mL compound for 30 min followed by inoculation on left side of Nicotiana tabacum leaves assessed as virus inactivation effect measured 3 to 4 days post viral infection. The format is functional. In short, it runs like this: as §1

With `CCOP(=O)(OCC)C(N/C(SC)=C(/C#N)C(N)=O)c1ccccc1F` (stereo not given), the Activity in the experiment with Tobacco mosaic virus [1] was found to be 46.2%; in the experiment on Tobacco mosaic virus [2], 25.4%; with Tobacco mosaic virus [4], 35.8%; in the experiment on Tobacco mosaic virus [5] it was 26.9%; in the experiment with Tobacco mosaic virus [6] it was 70.7%; in the experiment on Tobacco mosaic virus [7], 42.8%. Moreover, the Activity in the experiment with Tobacco mosaic virus [8] was 49%. Further, in the experiment on Tobacco mosaic virus [3], the EC50 amounted to 151 µg/mL (≈ 376 µM).
`CCOP(=O)(OCC)C(N/C(SC)=C(/C#N)C(=O)NCc1ccccc1)c1ccccc1` (stereo not given): the Activity is given as 55% in the experiment with Tobacco mosaic virus [2], 51.9% in the experiment on Tobacco mosaic virus [6] and 55.1% in the experiment with Tobacco mosaic virus [7].
Take `CCCOP(=O)(OCCC)C(N/C(SC)=C(/C#N)C(=O)NCc1ccccc1)c1ccccc1` (stereo not given): the figures for the Activity in the experiment with Tobacco mosaic virus [2], in the experiment on Tobacco mosaic virus [6] and in the experiment on Tobacco mosaic virus [7] were 53.8%, 50% and 42.4%, respectively.
The matching figures for `CS/C(NC(c1ccccc1)P(=O)(OC(C)C)OC(C)C)=C(\C#N)C(=O)NCc1ccccc1` (stereo not given): 52.9%, 51.5% and 39%.
The matching figures for `CCCCOP(=O)(OCCCC)C(N/C(SC)=C(/C#N)C(=O)NCc1ccccc1)c1ccccc1` (stereo not given): 28.4%, 11% and 45%.
Turning to `CCOP(=O)(OCC)C(N/C(SC)=C(/C#N)C(=O)NCc1ccccc1)c1ccccc1F` (stereo not given), the Activity is recorded as 48.9% in the experiment with Tobacco mosaic virus [1]; 49.9% in the experiment on Tobacco mosaic virus [2]; 41.2% with Tobacco mosaic virus [4]; 29% with Tobacco mosaic virus [5]; 73.4% with Tobacco mosaic virus [6]; 47.7% in the experiment with Tobacco mosaic virus [7]. For the same molecule, the Activity in the experiment on Tobacco mosaic virus [8] was determined as 58.9%. Also, in the experiment on Tobacco mosaic virus [3], the EC50 stood at 128 µg/mL (≈ 260 µM).
Consider `CCOP(=O)(OCC)C(N/C(SC)=C(/C#N)C(=O)OC)c1ccccc1` (stereo not given), for which the Activity in the experiment on Tobacco mosaic virus [2] was 56.7%; in the experiment with Tobacco mosaic virus [6] it was 64.1%; in the experiment on Tobacco mosaic virus [7], 29.6%.
The matching figures for `CCCOP(=O)(OCCC)C(N/C(SC)=C(/C#N)C(=O)OC)c1ccccc1` (stereo not given): 37.7%, 47.1% and 44.4%.
Turning to `COC(=O)/C(C#N)=C(\NC(c1ccccc1)P(=O)(OC(C)C)OC(C)C)SC` (stereo not given), the Activity in the experiment on Tobacco mosaic virus [2] is listed as 43.3%; with Tobacco mosaic virus [6] it was 45.7%; in the experiment with Tobacco mosaic virus [7], 40.8%.
For `CCCCOP(=O)(OCCCC)C(N/C(SC)=C(/C#N)C(=O)OC)c1ccccc1` (stereo not given), the Activity in the experiment with Tobacco mosaic virus [1] was 66.9%; in the experiment on Tobacco mosaic virus [2], 60.2%; in the experiment with Tobacco mosaic virus [4], 53.7%; in the experiment with Tobacco mosaic virus [5], 37.6%; in the experiment with Tobacco mosaic virus [6], 92.8%; with Tobacco mosaic virus [7], 55.9%. The Activity in the experiment on Tobacco mosaic virus [8] is 70.2%. In the experiment on Tobacco mosaic virus [3], the EC50 turned out to be 55.5 µg/mL (≈ 122 µM).
`CCOP(=O)(OCC)C(N/C(SC)=C(/C#N)C(=O)OC)c1ccccc1F` (stereo not given): the Activity in the experiment with Tobacco mosaic virus [1] is reported as 60.6%; with Tobacco mosaic virus [2], 58.4%; with Tobacco mosaic virus [4] it was 52.5%; with Tobacco mosaic virus [5], 40.8%; in the experiment on Tobacco mosaic virus [6], 92.1%; with Tobacco mosaic virus [7], 44%. Besides, in the experiment with Tobacco mosaic virus [8], the Activity was determined as 69.7%. Further, the EC50 in the experiment on Tobacco mosaic virus [3] stood at 55.3 µg/mL (≈ 133 µM).
In the case of `CCCOP(=O)(OCCC)C(N/C(SC)=C(/C#N)C(=O)OCC)c1ccccc1` (stereo not given), the Activity with Tobacco mosaic virus [1] was 47.9%; with Tobacco mosaic virus [2] it was 50.5%; in the experiment on Tobacco mosaic virus [4] it was 33.1%; with Tobacco mosaic virus [5] it was 20.9%; with Tobacco mosaic virus [6] it was 71%; in the experiment with Tobacco mosaic virus [7], 41.6%. In addition, the Activity with Tobacco mosaic virus [8] came out at 50.1%. The EC50 in the experiment with Tobacco mosaic virus [3] came to 159 µg/mL (≈ 361 µM).
On to `CCOC(=O)/C(C#N)=C(\NC(c1ccccc1)P(=O)(OC(C)C)OC(C)C)SC` (stereo not given), for which the Activity with Tobacco mosaic virus [2] stood at 42.8%; with Tobacco mosaic virus [6], 37.8%; in the experiment on Tobacco mosaic virus [7], 37.6%.
Consider `CCCCOP(=O)(OCCCC)C(N/C(SC)=C(/C#N)C(=O)OCC)c1ccccc1` (stereo not given), for which the Activity turned out to be 51.6% in the experiment on Tobacco mosaic virus [1]; 55.8% in the experiment on Tobacco mosaic virus [2]; 48.5% in the experiment with Tobacco mosaic virus [4]; 42.6% with Tobacco mosaic virus [5]; 84% in the experiment with Tobacco mosaic virus [6]; 56.5% with Tobacco mosaic virus [7]. Besides, the Activity in the experiment on Tobacco mosaic virus [8] was 65.7%. For the same molecule, the EC50 with Tobacco mosaic virus [3] came out at 62.6 µg/mL (≈ 134 µM).
On to `CCOC(=O)/C(C#N)=C(\NC(c1ccccc1F)P(=O)(OCC)OCC)SC` (stereo not given), for which the Activity in the experiment with Tobacco mosaic virus [1] is listed as 50.1%; in the experiment with Tobacco mosaic virus [2] it was 50.7%; in the experiment with Tobacco mosaic virus [4], 39.1%; in the experiment with Tobacco mosaic virus [5], 30.7%; with Tobacco mosaic virus [6], 74.1%; in the experiment on Tobacco mosaic virus [7], 48.3%. Moreover, the Activity with Tobacco mosaic virus [8] is on record as 64.1%. Moreover, in the experiment with Tobacco mosaic virus [3], the EC50 came to 118 µg/mL (≈ 275 µM).
For `CCOCCOC(=O)/C(C#N)=C(\NC(c1ccccc1)P(=O)(OCC)OCC)SC` (stereo not given), the Activity in the experiment on Tobacco mosaic virus [2] is 55.2%; in the experiment on Tobacco mosaic virus [6], 46.8%; in the experiment on Tobacco mosaic virus [7], 41.2%.
The matching figures for `CCCOP(=O)(OCCC)C(N/C(SC)=C(/C#N)C(=O)OCCOCC)c1ccccc1` (stereo not given): 43.2%, 51.5% and 43.1%.
Take `CCOCCOC(=O)/C(C#N)=C(\NC(c1ccccc1)P(=O)(OC(C)C)OC(C)C)SC` (stereo not given): the Activity in the experiment with Tobacco mosaic virus [2] worked out at 35.1%; in the experiment on Tobacco mosaic virus [6], 55.9%; with Tobacco mosaic virus [7] it was 38.4%.
For the molecule `CCCCOP(=O)(OCCCC)C(N/C(SC)=C(/C#N)C(=O)OCCOCC)c1ccccc1` (stereo not given), the Activity is 53.8% with Tobacco mosaic virus [1]; 51.8% in the experiment on Tobacco mosaic virus [2]; 42.8% in the experiment on Tobacco mosaic virus [4]; 27.8% in the experiment on Tobacco mosaic virus [5]; 80.6% with Tobacco mosaic virus [6]; 44.4% in the experiment on Tobacco mosaic virus [7]. For the same molecule, the Activity with Tobacco mosaic virus [8] is given as 62%. For the same molecule, in the experiment on Tobacco mosaic virus [3], the EC50 worked out at 87.9 µg/mL (≈ 171 µM).
As to `CCOCCOC(=O)/C(C#N)=C(\NC(c1ccccc1F)P(=O)(OCC)OCC)SC` (stereo not given), the Activity in the experiment with Tobacco mosaic virus [1] amounted to 44.2%; with Tobacco mosaic virus [2], 52.7%; in the experiment on Tobacco mosaic virus [4] it was 34.4%; in the experiment on Tobacco mosaic virus [5], 20.8%; in the experiment with Tobacco mosaic virus [6], 70%; in the experiment with Tobacco mosaic virus [7], 48.3%. The Activity with Tobacco mosaic virus [8] is given as 48.8%. In addition, the EC50 in the experiment on Tobacco mosaic virus [3] came to 167 µg/mL (≈ 353 µM).
`CCOP(=O)(OCC)C(N/C(SC)=C(/C#N)C(N)=O)c1ccccc1` (stereo not given): the Activity amounted to 54.4% in the experiment with Tobacco mosaic virus [2], 60.8% in the experiment with Tobacco mosaic virus [6] and 55.6% in the experiment with Tobacco mosaic virus [7].
With `CCCOP(=O)(OCCC)C(N/C(SC)=C(/C#N)C(N)=O)c1ccccc1` (stereo not given), the Activity with Tobacco mosaic virus [2] was 53.9%; in the experiment with Tobacco mosaic virus [6] it was 63%; with Tobacco mosaic virus [7] it was 45.8%.
As for `CS/C(NC(c1ccccc1)P(=O)(OC(C)C)OC(C)C)=C(\C#N)C(N)=O` (stereo not given), the Activity with Tobacco mosaic virus [2] is recorded as 28.8%; in the experiment with Tobacco mosaic virus [6], 5.7%; in the experiment with Tobacco mosaic virus [7] it was 54.4%.
With `CCCCOP(=O)(OCCCC)C(N/C(SC)=C(/C#N)C(N)=O)c1ccccc1` (stereo not given), the Activity in the experiment on Tobacco mosaic virus [2] is given as 25.4%; in the experiment on Tobacco mosaic virus [6], 9.6%; in the experiment on Tobacco mosaic virus [7] it was 40.2%.
As for `CNCC(=O)N[C@@H](CO)C(=O)N[C@H]1[C@H](O)[C@@H](O)[C@H](n2ccc(N)nc2=O)O[C@@H]1C(N)=O` [NINGNANMYCIN], the Activity amounted to 70% with Tobacco mosaic virus [1]; 55.8% with Tobacco mosaic virus [2]; 60.1% in the experiment on Tobacco mosaic virus [4]; 42.1% in the experiment with Tobacco mosaic virus [5]; 99.5% in the experiment with Tobacco mosaic virus [6]; 59.9% in the experiment with Tobacco mosaic virus [7]. Further, in the experiment on Tobacco mosaic virus [8], the Activity came out at 80%. Besides, the EC50 with Tobacco mosaic virus [3] is 50.9 µg/mL (≈ 115 µM).
